Our source for the IC50, Activity and inhibition in vivo values is ChEMBL document CHEMBL1641555, “Asymmetric synthesis of phenanthroindolizidine alkaloids with hydroxyl group at the C14 position and evaluation of their antitumor activities” (Bioorg Med Chem Lett, 2011).

The IC50 is the point on the concentration scale where inhibition reaches its midpoint. A word on the inhibition in vivo: it is the drop in the measured response relative to a control, in per cent.

Each structure is given as a SMILES string.

Data set [1] has as its system A549. As to the kind of experiment: Cytotoxicity against human A549 cells after 96 hrs by WST-8 assay. It counts as functional, cell-based. Particulars: A549, 96 h. The procedure, abridged:
(§1)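 KB, A549 and HT-29 cells in exponential growth were seeded at 10³ cells/well. Serially diluted compounds were added the following day and incubated for 96 h. WST-8 reagent was then added for 1 h at 37 °C, and viability was read as absorbance at 450 nm.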
Background: Tetrazolium dyes change colour on reduction, which living cells bring about.

Data set [2] relates to KB. As to the kind of experiment: Cytotoxicity against human KB cells after 96 hrs by WST-8 assay. It is filed as functional, cell-based. The method in brief:
as §1

The test system of data set [3] is HT-29. As to the kind of experiment: Cytotoxicity against human HT-29 cells after 96 hrs by WST-8 assay. It counts as functional, cell-based. The settings on record: HT-29, 96 h. The method in brief: as §1
Data set [4] has as its system Mus musculus. Put plainly: Toxicity in mouse Meth-A cells xenografted BALB/c mouse assessed as mortality at 25 mg/kg, iv. It counts as organism-based. Particulars: in vivo. Also on record: dose 25 mg/kg, route intravenous. The procedure, abridged: (§2)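 Meth A sarcoma cells, 2.5 × 10⁵ per mouse, inoculated sc into 7-week-old male BALB/c mice, 5 per group. Samples given iv on days 1, 5 and 9. Animals followed to day 21 after tumor inoculation, when tumors were weighed.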

Data set [5] can be described thus: Antitumor activity against mouse Meth-A cells xenografted in BALB/c mouse assessed as tumor growth inhibition at 25 mg/kg, iv administered on day 1, 5, and 9 measured after 21 days relative to control. It counts as functional. The procedure, abridged: (§3)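 Meth A sarcoma cells, 2.5 × 10⁵ per mouse, implanted sc in 7-wk-old male BALB/c mice, 5 per group. Compound given iv on days 1, 5 and 9. Tumors excised and weighed on day 21 after inoculation. Inhibition rate (%) = [1 − (mean tumor weight treated)/(mean tumor weight control)] × 100.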

The nature of data set [6]: Antitumor activity against mouse Meth-A cells xenografted in BALB/c mouse assessed as tumor growth inhibition at 50 mg/kg, iv administered on day 1, 5, and 9 measured after 21 days relative to control. It counts as functional. The method in brief: as §3
In data set [7] the test system is Mus musculus. As to the kind of experiment: Toxicity in mouse Meth-A cells xenografted BALB/c mouse assessed as mortality at 100 mg/kg, iv. It counts as organism-based. Also on record: dose 100 mg/kg, route intravenous. The settings on record: in vivo. The procedure, abridged:
as §2

The subject of data set [8] is Mus musculus. Put plainly: Toxicity in mouse Meth-A cells xenografted BALB/c mouse assessed as mortality at 50 mg/kg, iv. It is filed as organism-based. Further details: dose 50 mg/kg, route intravenous. The settings on record: in vivo. The procedure, abridged:
as §2

Consider `COc1cc2c3c(c4cccc(O)c4c2cc1OC)[C@H](O)[C@@H]1CCCN1C3`, for which the IC50 in data set [1] was 3.3 nM; in data set [2], 1.4 nM; in data set [3], 82.1 nM.
Consider `COc1cc2c3c(c4ccc(F)cc4c2cc1OC)[C@H](O)[C@@H]1CCCN1C3`, for which the half-maximal inhibitory concentration (IC50) in data set [1] stood at 11.2 nM; in data set [2] it was 49 nM; in data set [3], 19.6 nM.
With `COc1ccc2c3c(c4cc(OC)c(OC)cc4c2c1)CN1CCC[C@@H]1[C@@H]3O`, the half-inhibitory concentration (IC50) came to 15.5 nM in data set [1], 47.4 nM in data set [2] and 20.8 nM in data set [3].
As for `COc1cc2c3c(c4ccc(OC(C)=O)cc4c2cc1OC)[C@H](O)[C@@H]1CCCN1C3`, the figures for the IC50 in data set [1], in data set [2] and in data set [3] were 1.5 nM, 1.7 nM and 0.2 nM, respectively. Moreover, the Activity entry in data set [4] is “Non-toxic”. Besides, the inhibition in vivo at 25 mg/kg in data set [5] turned out to be 54.9%. Besides, the inhibition in vivo at 50 mg/kg in data set [6] was 39.3%.
Turning to `CCc1ccc2c3c(c4cc(OC)c(OC)cc4c2c1)CN1CCC[C@H]1[C@H]3O`, the figures for the 50% inhibitory concentration (IC50) in data set [1], in data set [2] and in data set [3] were 559 nM, 180 nM and 135 nM, respectively.
For `COc1cc2c3c(c4ccccc4c2cc1OC)[C@H](O)[C@@H]1CCCN1C3` the same measures were 7.4 nM, 17.5 nM and 10.6 nM.
As for `COc1cc2c(CBr)cc3ccc(OCc4ccccc4)cc3c2cc1OC`, the Activity entry in data set [7] and in data set [8] was “Non-toxic” each time.
As for `COc1cc2c3c(c4ccc(F)cc4c2cc1OC)[C@@H](O)[C@H]1CCCN1C3`, the figures for the half-maximal inhibitory concentration (IC50) in data set [1], in data set [2] and in data set [3] were 92.8 nM, 653 nM and 106 nM, respectively.
With `COc1cc2c3c(c4ccc(O)cc4c2cc1OC)[C@H](O)[C@@H]1CCCN1C3` [TYLOPHORIDICINE E], the concentration for half-maximal inhibition (IC50) came out at 0.5 nM in data set [1], 5.2 nM in data set [2] and 1.6 nM in data set [3]. The Activity result in data set [4] is recorded as “Non-toxic”; in data set [8] it was “Toxic”. In addition, the inhibition in vivo at 25 mg/kg in data set [5] amounted to 30.6%.
In the case of `COc1ccc2c3c(c4cc(OC)c(OC)cc4c2c1)CN1CCC[C@H]1[C@H]3O`, the results for the IC50 in data set [1], in data set [2] and in data set [3] were 0.3 nM, 4.2 nM and 2.1 nM, respectively. The inhibition in vivo at 25 mg/kg in data set [5] turned out to be 4.3%. For the same compound, the Activity entry in data set [8] is reported as “Non-toxic”.
Take `CCOc1cc2c3c(c4ccc(O)cc4c2cc1OCC)[C@H](O)[C@@H]1CCCN1C3`: the IC50 in data set [1] was 0.7 nM; in data set [2] it was 10.9 nM; in data set [3], 1.2 nM. The Activity entry in data set [4] and in data set [8] was “Non-toxic” in each case. In addition, the inhibition in vivo at 25 mg/kg in data set [5] is -3.1%. The inhibition in vivo at 50 mg/kg in data set [6] is -10.6%.
`Oc1ccc2c3c(c4cc5c(cc4c2c1)OCO5)CN1CCC[C@H]1[C@H]3O`: the IC50 stood at 54.4 nM in data set [1], 25.5 nM in data set [2] and 134 nM in data set [3].
`COc1cc2c3c(c4ccc(O)cc4c2cc1OC)[C@@H](O)[C@H]1CCCN1C3`: the results for the IC50 in data set [1], in data set [2] and in data set [3] were 10.9 nM, 3 nM and 12.5 nM, respectively. Besides, the Activity entry in data set [4] and in data set [8] was “Non-toxic” in each case. In data set [5], the inhibition in vivo at 25 mg/kg was found to be 7.2%. Also, in data set [6], the inhibition in vivo at 50 mg/kg amounted to 12.5%.
For `CCc1ccc2c3c(c4cc(OC)c(OC)cc4c2c1)CN1CCC[C@@H]1[C@@H]3O`, the values for the concentration for half-maximal inhibition (IC50) in data set [1], in data set [2] and in data set [3] were 268 nM, 1590 nM and 320 nM, respectively.
As for `CC1(C)Oc2cc3c4c(c5ccc(O)cc5c3cc2O1)[C@H](O)[C@@H]1CCCN1C4`, the IC50 in data set [1] was 928 nM; in data set [2], 742 nM; in data set [3], 488 nM.
For `COc1cc2c3c(c4ccccc4c2cc1OC)[C@@H](O)[C@H]1CCCN1C3` the same measures were 604 nM, 2030 nM and 584 nM.
For `Oc1ccc2c3c(c4ccccc4c2c1)CN1CCC[C@H]1[C@H]3O`, the values for the half-inhibitory concentration (IC50) in data set [1], in data set [2] and in data set [3] were 354 nM, 1960 nM and 458 nM, respectively.
On to `COc1cc2c3c(c4cc(O)ccc4c2cc1OC)[C@H](O)[C@@H]1CCCN1C3`, for which the values for the half-inhibitory concentration (IC50) in data set [1], in data set [2] and in data set [3] were 4.7 nM, 43.8 nM and 6.8 nM, respectively.
